High-throughput results from PubChem BioAssay.
Sampled rows, rich in hits. Any-hit rate of the full collection: about 2.2%.
MT stabilizer: microtubule stabilizers in HeLa cells, primary screen, imaging, high-content imaging; HeLa tubulin immunostaining HCS, 24 h; share of cells brighter than vehicle mean+2SD; actives 0.83% (n = 200,000); % tubulin-high responders, % at 10 µM;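 active = plate Z-score above 3 for both tubulin-high and condensed-nucleus cell shares, with cell loss under 80%, at 10 µM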;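 also: anti alpha tubulin signal scored within the nucleus-defined area of each cell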
IEC-6 cytotox: cytotoxicity in IEC-6 intestinal epithelial cells, primary screen, cytotoxicity control for KLF5 inhibitor project, cell-based, luminescence | IEC-6 cytotoxicity, luminescence viability | inhibition, % at 5 µM | actives 0.78% (n = 290,000) | AID 1825, 2009; in the data active = inhibition above about 22%
APP 5UTR inh: inhibitors of APP translation via 5'UTR reporter, primary screen, APP 5'UTR luciferase, SH-SY5Y cells; SH-SY5Y APP 5'UTR-luciferase reporter, luminescence; inhibition, % at 2 µM; actives 0.82% (n = 190,000);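 active = inhibition above a set limit, derived from the sample mean plus 3 SD, cut at about 45% in these data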
b-catenin transl: modulators of beta-catenin nuclear translocation, primary screen, imaging, HeLa cells, immunofluorescence, high-content | actives 0.3% (n = 190,000) | nuclear translocation activity, % at 5 µM;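 active = nuclear translocation activity above 50% at 5 µM, with a well cell count of 50 or more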;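 also: per-cell ratio of nuclear to cytoplasmic median beta-catenin stain intensity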
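test system = HeLa cells, endogenous beta-catenin | dosing = single 5 µM dose plus 0.02–20 µM confirmation series | times = compound treatment 24 h, 37°C, 5% CO2 | technique = beta-catenin immunofluorescence imaging with DAPI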
BaF3 tox: parental Ba/F3 cell viability inhibition, counter-screen for JAK2V617F inhibitor project, murine pro-B, CellTiter-Glo luminescence | CellTiter-Glo ATP luminescence | inhibition, % at 5.6 µM | actives 1.1% (n = 220,000) | AID 1486, 2009;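 active = inhibition above a per-campaign cutoff, the mean inhibition of all tested compounds plus 3 SD, cut at about 27% in these data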
Ba/F3 V617F tox: reduced viability of JAK2V617F-dependent Ba/F3 cells, primary screen, JAK2V617F inhibitor project, cell-based, Ba/F3 EpoR-JAK2V617F, luminescence; actives 1.1% (n = 220,000); AID 1446, 2008; inhibition, % at 5.6 µM; ATP luminescence;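 active = inhibition above the campaign mean plus 3 SD over all tested compounds, cut at about 24% in these data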;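 also: cytokine-independent growth of Ba/F3 cells driven by EpoR plus mutant JAK2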
Numbers stand for hits.

What do the screens show for `N=C1/C(=C\c2ccc(-c3cc(Cl)cc(Cl)c3)o2)C(=O)N=C2SC=C(c3ccccc3)N12`?
MT stabilizer: inactive; IEC-6 cytotox: inactive; APP 5UTR inh: inactive; b-catenin transl: inactive; BaF3 tox: inactive; Ba/F3 V617F tox: inactive

How did Oc1cccc(C(Nc2nccs2)c2ccc3cccnc3c2O)c1 (stereo not given) do in these assays?
MT stabilizer: inactive; IEC-6 cytotox: 47.6; APP 5UTR inh: 73.3; b-catenin transl: inactive; BaF3 tox: 64.8; Ba/F3 V617F tox: 68.4

What do the screens show for `CC(=O)NC(NC(=S)Nc1cccc(Br)c1)C(Cl)(Cl)Cl` (stereo not given)?
IEC-6 cytotox: inactive; b-catenin transl: inactive; BaF3 tox: inactive; Ba/F3 V617F tox: inactive

What do the screens show for `Nc1ccc(-c2nc3ncccc3o2)cc1`?
IEC-6 cytotox: inactive

How did C=C(C)CSc1nc2sc3c(c2c(=O)n1C1CCCCC1)CCN(C)C3 do in these assays?
IEC-6 cytotox: inactive; b-catenin transl: inactive; BaF3 tox: 54; Ba/F3 V617F tox: 51

What do the screens show for `COc1cc(NC(=O)c2cc(-c3cccs3)on2)cc(OC)c1OC`?
MT stabilizer: 54; IEC-6 cytotox: inactive; APP 5UTR inh: inactive; b-catenin transl: inactive; BaF3 tox: inactive; Ba/F3 V617F tox: inactive

How did CCN(CC)c1ccc(-c2n[nH]c(=S)n2-c2ccccc2)cc1 do in these assays?
MT stabilizer: 25; IEC-6 cytotox: inactive; APP 5UTR inh: inactive; b-catenin transl: inactive; BaF3 tox: inactive; Ba/F3 V617F tox: inactive

What do the screens show for `O=C1N/C(=N\N=C\c2cccs2)SC1Cc1cccc(Cl)c1Cl` (stereo not given)?
MT stabilizer: inactive; IEC-6 cytotox: inactive; APP 5UTR inh: inactive; b-catenin transl: 60.0; BaF3 tox: inactive; Ba/F3 V617F tox: inactive

Results for Cc1ccc(NC(=S)N(CCCN2CCCC2)Cc2cccn2Cc2ccc(Cl)cc2)cc1C ?
MT stabilizer: inactive; IEC-6 cytotox: inactive; APP 5UTR inh: inactive; b-catenin transl: inactive; BaF3 tox: inactive; Ba/F3 V617F tox: inactive

How did CCC(C(=O)N1CCC(N2CCCCC2)CC1)n1nc(C)c2sc3ccccc3c2c1=O (stereo not given) do in these assays?
IEC-6 cytotox: inactive

Results for CC(=O)Nc1ccc(S(=O)(=O)NC(CSc2ccc(C(=O)O)cc2[N+](=O)[O-])C(=O)O)cc1 (stereo not given) ?
IEC-6 cytotox: inactive

What do the screens show for `O=C(COC(=O)CN1C(=O)C2CCCCC2C1=O)NC1CCS(=O)(=O)C1` (stereo not given)?
MT stabilizer: inactive; IEC-6 cytotox: inactive; APP 5UTR inh: inactive; b-catenin transl: inactive; BaF3 tox: inactive; Ba/F3 V617F tox: inactive

How did CCn1c(=O)cc(SCC(=O)NCc2ccc(C)cc2)c2ccccc21 do in these assays?
MT stabilizer: 31; IEC-6 cytotox: inactive; APP 5UTR inh: inactive; b-catenin transl: inactive; BaF3 tox: inactive; Ba/F3 V617F tox: inactive

Results for Cc1nc2c3cc(F)ccc3n(Cc3ccccc3F)c2s1 ?
MT stabilizer: 27; IEC-6 cytotox: inactive; APP 5UTR inh: inactive; b-catenin transl: inactive; BaF3 tox: inactive; Ba/F3 V617F tox: inactive

Results for O=C(Nc1nc(-c2ccccn2)cs1)c1cccc(-n2cnnn2)c1 ?
IEC-6 cytotox: inactive; b-catenin transl: inactive; BaF3 tox: 62.9; Ba/F3 V617F tox: 52.7

What do the screens show for `CCOCCCNC(=O)N1CCOCC1`?
MT stabilizer: inactive; IEC-6 cytotox: inactive; APP 5UTR inh: inactive; BaF3 tox: inactive; Ba/F3 V617F tox: inactive

Results for O=C1c2cccc3c([N+](=O)[O-])ccc(c23)C(=O)N1c1ccccn1 ?
MT stabilizer: inactive; IEC-6 cytotox: inactive; APP 5UTR inh: 81.0; b-catenin transl: inactive; BaF3 tox: inactive; Ba/F3 V617F tox: inactive

Results for Cc1c(Cl)sn(-c2ccc(Cl)cc2)c1=O ?
MT stabilizer: inactive; IEC-6 cytotox: inactive; APP 5UTR inh: 92; b-catenin transl: inactive; BaF3 tox: inactive; Ba/F3 V617F tox: inactive

Results for CC[n+]1c(/C=C2\C=C(C)CC(C)C2)sc2ccccc21 (stereo not given) ?
MT stabilizer: inactive; IEC-6 cytotox: inactive; APP 5UTR inh: inactive; b-catenin transl: inactive; BaF3 tox: 63; Ba/F3 V617F tox: 63

How did CCOc1ccc(NC(=S)N2CCC(NC(=O)C3CCCCC3)CC2)cc1 do in these assays?
IEC-6 cytotox: inactive

What do the screens show for `Cc1cccc(C(=O)Nc2nc(C)c(C(=O)Nc3ccc4c(c3)CCC4)s2)c1`?
MT stabilizer: 43; IEC-6 cytotox: inactive; APP 5UTR inh: inactive; BaF3 tox: inactive; Ba/F3 V617F tox: inactive

What do the screens show for `CCOC(=O)c1ccc(NC(=O)Nc2ccc(Cl)cn2)cc1`?
MT stabilizer: inactive; IEC-6 cytotox: inactive; APP 5UTR inh: inactive; b-catenin transl: inactive; BaF3 tox: inactive; Ba/F3 V617F tox: inactive

How did O=C(c1ccc(Br)cc1)N1CCC2(CC1)NCCc1[nH]cnc12 do in these assays?
IEC-6 cytotox: inactive

How did CCC1CCCCN1CCCNC(=O)c1ccc(CS(=O)(=O)Cc2ccc(Cl)cc2)o1 (stereo not given) do in these assays?
IEC-6 cytotox: inactive

What do the screens show for `COc1ccc(C2c3ccc4ccccc4c3Oc3ncn(CCN(C)C)c(=N)c32)cc1` (stereo not given)?
IEC-6 cytotox: inactive

Results for COCCn1c(C)cc(C2=NNC(=Nc3ccccc3F)SC2)c1C ?
MT stabilizer: inactive; IEC-6 cytotox: inactive; APP 5UTR inh: 52; BaF3 tox: inactive; Ba/F3 V617F tox: inactive

Results for Cc1ccccc1NCC(=O)N/N=C/C(Br)=C/c1ccccc1 ?
MT stabilizer: 26; IEC-6 cytotox: inactive; APP 5UTR inh: inactive; b-catenin transl: inactive; BaF3 tox: inactive; Ba/F3 V617F tox: inactive

What do the screens show for `CC(=O)c1c(N2CCCCC2)nc(=S)n(-c2ccccc2)c1C`?
MT stabilizer: inactive; IEC-6 cytotox: inactive; APP 5UTR inh: inactive; b-catenin transl: inactive; BaF3 tox: 41; Ba/F3 V617F tox: inactive

How did CCSc1nnc(NC(=O)c2nc(S(=O)(=O)Cc3ccc(F)cc3)ncc2Cl)s1 do in these assays?
IEC-6 cytotox: inactive

How did O=c1nc(SCc2c(F)cccc2Cl)nc(-c2ccc(Cl)cc2)[nH]1 do in these assays?
IEC-6 cytotox: inactive; b-catenin transl: inactive; BaF3 tox: 40; Ba/F3 V617F tox: inactive

How did COc1ccc(N(C(=O)c2ccco2)S(=O)(=O)c2cccs2)cc1 do in these assays?
MT stabilizer: inactive; IEC-6 cytotox: inactive; APP 5UTR inh: inactive; b-catenin transl: inactive; BaF3 tox: inactive; Ba/F3 V617F tox: inactive

Results for Cc1c(C(C)C)c(=O)n(-c2ccc(S(=O)(=O)NCc3ccccc3)cc2)n1C ?
MT stabilizer: inactive; IEC-6 cytotox: inactive; APP 5UTR inh: inactive; b-catenin transl: inactive; BaF3 tox: 72.2; Ba/F3 V617F tox: 41.6
